From ChEMBL document CHEMBL1135471, “Sugar-modified conjugated diene analogues of adenosine and uridine: synthesis, interaction with S-adenosyl-L-homocysteine hydrolase, and antiviral and cytostatic effects” (J Med Chem, 2002)
Activity calls are given as the source filed them. No cut-off for these calls is given here.

Experiments:
[1] = test system: Human alphaherpesvirus 2; assay: Activity against herpes simplex virus 2 (HSV-2) strain G, was determined; No activity; assay type: functional, organism-based
[2] = test system: Vesicular stomatitis virus; assay: Activity against vesicular stomatitis virus, was determined; No activity; assay type: functional, organism-based
[3] = test system: HEL; assay: Minimum cytotoxic concentration determined in embryonic lung (HEL) cells; assay type: functional, Homo sapiens
Method in brief: (§1)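 Human embryonic lung (HEL) cells were used against CMV strains AD-169 and Davis and VZV strains YS, OKA, 07/1 and YS/R. EC50 values are for the antiviral effect. The minimum cytotoxic concentration and CC50 for HEL cells were measured alongside.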

[4] = test system: Human alphaherpesvirus 1; assay: Activity against herpes simplex virus 1 (HSV-1) strain KOS, was determined; No activity; assay type: functional, organism-based
[5] = Minimum cytotoxic concentration against Coxsackie B4 virus in HeLa cell cultures, was determined.; assay type: functional, Coxsackievirus B4
[6] = target: T1, Adenosylhomocysteinase (Homo sapiens, UniProt P23526); assay: Percent NAD+ content after incubation of AS-adenosylhomocysteine hydrolase (5.8 uM) with 100 uM of compound at 37 degree C for 20 min; assay type: functional
Method in brief: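 Human AdoHcy hydrolase at 5.8 μM was preincubated with 100 μM inhibitor in 50 mM potassium phosphate, pH 7.2, with 1 mM EDTA, at 37 °C for 20 min. Cofactors were released with HClO4. NAD+ was quantified by C18 RP-HPLC (25 mM phosphate pH 3.2 with heptane sulfonic acid; acetonitrile gradient) with detection at 258 nm. Values are % NAD+ remaining.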
Target sequence in this assay (P23526 2-432 limits assumed): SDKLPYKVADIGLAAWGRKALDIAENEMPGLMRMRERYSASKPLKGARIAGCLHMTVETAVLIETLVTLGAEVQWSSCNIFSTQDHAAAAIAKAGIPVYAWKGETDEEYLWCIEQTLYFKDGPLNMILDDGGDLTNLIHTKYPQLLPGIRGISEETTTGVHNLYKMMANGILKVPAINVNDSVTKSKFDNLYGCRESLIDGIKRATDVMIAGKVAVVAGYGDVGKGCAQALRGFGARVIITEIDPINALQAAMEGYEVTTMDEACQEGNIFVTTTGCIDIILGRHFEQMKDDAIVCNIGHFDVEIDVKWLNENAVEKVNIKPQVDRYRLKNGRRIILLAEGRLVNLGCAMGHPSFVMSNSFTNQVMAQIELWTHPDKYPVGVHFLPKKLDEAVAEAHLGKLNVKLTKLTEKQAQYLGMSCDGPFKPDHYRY

[7] = test system: HEL; assay: 50 % cytotoxic concentration for human embryonic lung (HEL) cells; assay type: functional; method in brief: as §1
[8] = test system: Human immunodeficiency virus 1; assay: Cytostatic concentration against […] virus strains IIIB and ROD, in T-lymphocytic MT-4 cells; assay type: functional; settings: Human immunodeficiency virus 1, MT4
Method in brief: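 T-lymphocytic MT-4 cells were tested alongside HIV-1 IIIB and HIV-2 ROD antiviral assays. The CC50 is the 50% cytostatic concentration for the MT-4 cells.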

[9] = target: T1, Adenosylhomocysteinase; assay: Percent S-adenosyl-homocysteine hydrolase (210 nM) activity remaining after incubating with 100 uM at 37 degree C for 20 minutes
Method in brief: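 Human enzyme preincubated with compound in 50 mM potassium phosphate pH 7.2, 1 mM EDTA. Residual activity measured in the synthetic direction: 1 mM Ado plus 1 mM Hcy, 37 °C, 1 min, stopped with HClO4. AdoHcy quantified by RP-HPLC at 258 nm. Duplicate determinations averaged.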
Target sequence in this assay (P23526 2-432 limits assumed): as above

[10] = test system: E6SM; assay: Minimum concentration required to cause a microscopically detectable alteration of normal cell morphology in human embryonic skin muscle (E6SM) cell cultures; assay type: functional; settings: for minimal effective concentration: read-out: MEC
Method in brief: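 E6SM cell cultures were examined by microscopy. The value is the minimum concentration giving a detectable alteration of normal cell morphology.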

[11] = test system: Vero; assay: Antiviral activity (cytotoxicity) was evaluated in vero cell cultures.; assay type: functional, Chlorocebus sabaeus
[12] = test system: Vaccinia virus; assay: Activity against vaccinia virus, was determined; No activity; assay type: functional, organism-based; settings: Orthopoxvirus vaccinia
[13] = Minimum cytotoxic concentration against vesicular stomatitis virus in HeLa cell cultures, was determined.; assay type: functional
[14] = Minimum cytotoxic concentration against respiratory syncytial virus in HeLa cell cultures, was determined; assay type: functional
[15] = test system: Vero; assay: Antiviral activity was evaluated in vero cell cultures.; assay type: functional; settings: Chlorocebus sabaeus
[16] = test system: Human betaherpesvirus 5; assay: 50 % effective concentration against cytomegalo virus (CMV); assay type: functional, organism-based; method in brief: as §1
[17] = target: T1, Adenosylhomocysteinase; assay: Inhibitory constant for S-adenosyl-homocysteine hydrolase, was determined using Kitz and Wilson equation {Kobs = Kinact. [I]/(Ki + [I])}.
Target sequence in this assay (P23526 whole entry): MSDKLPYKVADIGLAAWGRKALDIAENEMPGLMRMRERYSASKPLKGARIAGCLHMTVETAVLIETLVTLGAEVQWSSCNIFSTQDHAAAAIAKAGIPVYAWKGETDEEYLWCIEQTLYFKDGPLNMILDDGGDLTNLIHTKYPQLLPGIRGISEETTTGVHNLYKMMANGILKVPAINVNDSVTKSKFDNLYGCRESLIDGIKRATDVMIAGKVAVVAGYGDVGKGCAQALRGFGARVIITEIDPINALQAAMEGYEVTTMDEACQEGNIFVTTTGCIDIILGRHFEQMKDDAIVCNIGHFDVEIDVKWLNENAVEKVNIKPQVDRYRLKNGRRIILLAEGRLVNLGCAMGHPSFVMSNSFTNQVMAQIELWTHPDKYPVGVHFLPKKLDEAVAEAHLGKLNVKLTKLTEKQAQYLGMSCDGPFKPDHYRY

[18] = target: T1, Adenosylhomocysteinase; assay: Percent NAD+ content after incubation of S-adenosyl-homocysteine hydrolase (5.8 uM) with 100 uM of compound at 37 degree C for 20 min; assay type: functional
Method in brief: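 Enzyme in 50 mM potassium phosphate pH 7.2 with 1 mM EDTA. After the inhibitor step, cofactors were released with 5 N HClO4. NAD+ was quantified by C18 RP-HPLC at 258 nm, using a 2–98% acetonitrile gradient over 25 min against 25 mM phosphate pH 3.2 containing 10 mM heptane sulfonic acid.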
Target sequence in this assay (P23526 2-432 limits assumed): as the sequence (P23526 2-432 limits assumed) above

[19] = target: T1, Adenosylhomocysteinase; assay: Inactivation constant for S-adenosyl-homocysteine hydrolase, was determined using Kitz and Wilson equation {Kobs = Kinact. [I]/(Ki + [I])}.
Target sequence in this assay (P23526 2-432 limits assumed): as above

[20] = target: T1, Adenosylhomocysteinase; assay: Inactivation constant for aS-adenosylhomocysteine hydrolase, was determined using Kitz and Wilson equation {Kobs = Kinact. [I]/(Ki + [I])}.
Target sequence in this assay (P23526 2-432 limits assumed): as above

[21] = test system: HEL; assay: Minimum cytotoxic concentration determined in embryonic lung (HEL) cells against human CMV, strains AD-169 and Davis and VZV, strains YS, OKA, 07/1, and YS/R; assay type: functional; method in brief: as §1
[22] = test system: Vesicular stomatitis virus; assay: Minimum cytotoxic concentration against vesicular stomatitis virus in HeLa cell cultures; assay type: functional
[23] = test system: Coxsackievirus B4; assay: Minimum cytotoxic concentration against Coxsackie B4 virus in HeLa cell cultures; assay type: functional
[24] = test system: Vaccinia virus; assay: Minimum cytotoxic concentration against vaccinia virus, was determined; assay type: functional, organism-based; settings: Orthopoxvirus vaccinia
[25] = test system: Human alphaherpesvirus 2; assay: Activity against herpes simplex virus 2 (HSV-2) […], was determined; No activity; assay type: functional, organism-based
[26] = test system: Vero; assay: Activity was evaluated in vero cell cultures; Cytotoxic; assay type: functional, cell-based; settings: Chlorocebus sabaeus
[27] = test system: Respiratory syncytial virus; assay: Minimum cytotoxic concentration against respiratory syncytial virus in HeLa cell cultures; assay type: functional
[28] = test system: Human alphaherpesvirus 3; assay: 50 % effective concentration against Varicella-Zoster virus (VZV) was determined.; assay type: functional, organism-based; method in brief: as §1

Row | SMILES | Antiviral activity against HSV-2 [1] | antiviral activity [2] | antiviral activity against HSV-1 [4] | MCC50 [5] [µM] | CC50 [8] [µM] | Activity [9] [%] | MEC50 [10] [µM] | MCC50 [11] [µM] | antiviral activity [12] | MCC50 [13] [µM] | MCC50 [14] [µM] | MCC [15] [µM] | minimal effective concentration [10] [µM] | Ki [17] [µM] | NAD+ content [18] [%] | also measured
1 | Nc1ncnc2c1ncn2C1O[C@H](/C=C/C=C(Br)Br)[C@@H](O)[C@H]1O (some centres undefined) | inactive | inactive | inactive | >35 | 11 | 48 | 6.7 | >35000 | inactive | >35 | >35 | – | – | – | – | MCC50 [3]: 45 µM; NAD+ content [6]: 93.1%; CC50 [7]: 54 µM
2 | CCOC(=O)/C=C/C=C/[C@H]1OC(n2ccc(=O)[nH]c2=O)[C@H](O)[C@@H]1O (some centres undefined) | inactive | inactive | inactive | >200 | > 370 | – | – | – | inactive | >200 | >200 | > 200 | > 40 | – | – | –
3 | CCOC(=O)/C=C\C=C\[C@H]1OC(n2cnc3c(N)ncnc32)[C@H](O)[C@@H]1O (some centres undefined) | inactive | inactive | inactive | >200 | 160 | 1.8 | >40 | >200 | inactive | >200 | >200 | – | – | 13.7 | 36.2 | EC50 [16]: 18 µM; K inact [19]: 0.59 min⁻¹
4 | CCOC(=O)/C=C/C=C/[C@H]1OC(n2cnc3c(N)ncnc32)[C@H](O)[C@@H]1O (some centres undefined) | inactive | inactive | inactive | >200 | 175 | 3.6 | >40 | >200 | inactive | >200 | >200 | – | – | 10 | 25.9 | K inact [20]: 0.7 min⁻¹; MCC50 [21]: >120 µM
5 | O=c1ccn(C2O[C@H](/C=C/C=C(Br)Br)[C@@H](O)[C@H]2O)c(=O)[nH]1 (some centres undefined) | – | – | inactive | – | 300 | – | >40 | – | – | – | – | – | – | – | – | MCC50 [22]: >=200 uM; MCC50 [23]: >=200 uM; MCC50 [24]: inactive; MCC50 [25]: inactive; Activity [26]: Toxic; MCC50 [27]: >=200 uM
6 | CCOC(=O)/C=C\C=C\[C@H]1OC(n2ccc(=O)[nH]c2=O)[C@H](O)[C@@H]1O (some centres undefined) | inactive | inactive | inactive | >200 | 40 | – | – | – | inactive | >200 | >200 | > 200 | > 40 | – | – | EC50 [28]: 10 µM
